The values that follow come from ChEMBL document CHEMBL5038587, “Synthesis of Methoxy-, Methylenedioxy-, Hydroxy-, and Halo-Substituted Benzophenanthridinone Derivatives as DNA Topoisomerase IB (TOP1) and Tyrosyl-DNA Phosphodiesterase 1 (TDP1) Inhibitors and Their Biological Activity for Drug-Resistant Cancer” (J Med Chem, 2021).

In test [1] the target is Tyrosyl-DNA phosphodiesterase 1 (Homo sapiens, UniProt Q9NUW8). Kind of test: Inhibition of TDP1 (unknown origin) using 5'-FAM-AGGATCTAAAAGACTT-BHQ-3' as substrate at 100 uM measured after 30 mins by fluorescence assay relative to control.
In test [2] the target is T1, DNA topoisomerase 1 (Homo sapiens) (UniProt P11387).
T1 sequence (whole entry): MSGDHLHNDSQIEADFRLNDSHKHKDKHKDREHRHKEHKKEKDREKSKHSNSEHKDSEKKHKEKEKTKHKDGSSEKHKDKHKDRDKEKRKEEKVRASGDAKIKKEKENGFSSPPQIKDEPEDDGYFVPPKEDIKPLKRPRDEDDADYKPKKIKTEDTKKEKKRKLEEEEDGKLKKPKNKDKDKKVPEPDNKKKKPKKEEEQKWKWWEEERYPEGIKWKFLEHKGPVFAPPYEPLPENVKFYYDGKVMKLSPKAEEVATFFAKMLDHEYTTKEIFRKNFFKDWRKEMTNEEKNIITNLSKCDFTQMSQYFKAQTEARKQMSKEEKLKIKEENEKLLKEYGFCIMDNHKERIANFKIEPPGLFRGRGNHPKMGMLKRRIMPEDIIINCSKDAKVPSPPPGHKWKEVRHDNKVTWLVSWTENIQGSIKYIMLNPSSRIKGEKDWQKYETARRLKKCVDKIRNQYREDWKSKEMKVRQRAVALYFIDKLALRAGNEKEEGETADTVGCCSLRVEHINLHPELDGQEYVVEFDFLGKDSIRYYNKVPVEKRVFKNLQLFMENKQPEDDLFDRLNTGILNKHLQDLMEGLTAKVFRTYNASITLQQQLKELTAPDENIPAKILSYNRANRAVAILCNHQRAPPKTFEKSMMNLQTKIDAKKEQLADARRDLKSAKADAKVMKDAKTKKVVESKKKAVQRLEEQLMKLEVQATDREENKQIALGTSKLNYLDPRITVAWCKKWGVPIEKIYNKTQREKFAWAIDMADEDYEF
Kind of test: Inhibition of recombinant TOP1 (unknown origin) at 1 uM using 3'-[32P]-labeled 117 bp DNA oligonucleotides as substrate incubated for 20 mins by PAGE analysis relative to CPT. In short, it runs like this: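 3'-[32P]-labeled 117 bp oligonucleotide (~2 nM) with recombinant TOP1 and compound, 25 °C, 20 min. Buffer: 10 mM Tris-HCl pH 7.5, 50 mM KCl, 5 mM MgCl2, 0.1 mM EDTA, BSA. Stopped with 0.5% SDS and run on 20% denaturing PAGE with phosphorimaging.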

The next test relates to DU-145. The test can be described thus: Cytotoxicity against human DU145 cells assessed as cell growth inhibition after 72 hrs by MTT assay. The format is functional. In a few lines: (§1)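 Compounds predissolved in DMSO, tested in a five-dose series from 0.01 to 100 µM for 72 h, then read by MTT. Percent viability inhibition is taken against control, and GI50 is fitted by nonlinear regression.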
For orientation: Tetrazolium assays rely on reduction of a dye to a coloured formazan, in cell work by metabolically active cells.

The test system of a further test is MCF7. Kind of test: Cytotoxicity against human MCF-7 cells assessed as cell growth inhibition after 72 hrs by MTT assay. It is filed as functional. In a few lines: as §1
The next test deals with A549. The test can be described thus: Cytotoxicity against human A549 cells assessed as cell growth inhibition after 72 hrs by MTT assay. The format is functional. In a few lines: (§2)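 Cells kept in RPMI 1640 or DMEM with 10% FBS at 37 °C, 5% CO2. Compounds predissolved in DMSO, tested in a five-dose series from 0.01 to 100 µM for 72 h, then read by MTT. Percent viability inhibition is taken against control, and GI50 is fitted by nonlinear regression.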

Another test concerns HCT-116. The test can be described thus: Cytotoxicity against human HCT-116 cells assessed as cell growth inhibition after 72 hrs by MTT assay. The format is functional. In a few lines: as §2

SMILES strings stand for the structures. Activity calls are given as the source filed them. The calls are words filed in the database; no cut-off is given here.

Sequence of Tyrosyl-DNA phosphodiesterase 1 (Q9NUW8 whole entry): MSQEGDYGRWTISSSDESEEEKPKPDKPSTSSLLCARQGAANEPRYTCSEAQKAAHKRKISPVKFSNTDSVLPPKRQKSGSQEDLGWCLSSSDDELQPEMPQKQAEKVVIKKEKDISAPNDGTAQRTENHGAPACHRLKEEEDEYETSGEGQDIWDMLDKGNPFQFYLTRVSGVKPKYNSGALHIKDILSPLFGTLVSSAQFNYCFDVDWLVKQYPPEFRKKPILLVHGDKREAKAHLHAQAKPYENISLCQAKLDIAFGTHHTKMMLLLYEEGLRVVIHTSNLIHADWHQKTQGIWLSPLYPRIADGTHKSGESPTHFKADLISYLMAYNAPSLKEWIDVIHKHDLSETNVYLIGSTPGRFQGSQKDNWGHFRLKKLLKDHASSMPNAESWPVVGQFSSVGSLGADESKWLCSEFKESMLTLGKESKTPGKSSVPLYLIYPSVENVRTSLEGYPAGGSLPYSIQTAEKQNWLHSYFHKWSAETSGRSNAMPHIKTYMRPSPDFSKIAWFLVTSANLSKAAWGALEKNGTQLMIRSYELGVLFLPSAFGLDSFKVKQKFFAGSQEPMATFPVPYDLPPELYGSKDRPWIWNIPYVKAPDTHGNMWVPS

`COc1cccc2ccc3c4ccccc4c(=O)n(CCN(C)C)c3c12` had an inhibition in test [1] of 0%. Besides, the inhibition result in test [2] was “inactive”.

Turning to `CN(C)CCn1c(=O)c2c3c(ccc2c2ccc4ccccc4c21)OCO3`, in test [2], the inhibition came to 20%. Regarding `CN(C)CCn1c(=O)c2cc(Br)ccc2c2ccc3cc4c(cc3c21)OCO4`, in test [1], the inhibition was found to be 0%. Moreover, the inhibition result in test [2] was “inactive”. With `CN(C)CCn1c(=O)c2ccc(F)cc2c2ccc3cc4c(cc3c21)OCO4`, the inhibition in test [1] was 0%; in test [2], 50%. As for `CN(C)CCn1c(=O)c2cc3c(cc2c2ccc4cc5c(cc4c21)OCO5)OCO3`, the inhibition in test [2] turned out to be 20%.

For `CN(C)CCn1c(=O)c2ccccc2c2ccc3cc(Br)ccc3c21`, the values for the inhibition in test [1] and in test [2] were 0% and 20%, respectively. Take `CN(C)CCn1c(=O)c2ccc(Cl)cc2c2ccc3cc4c(cc3c21)OCO4`: the results for the inhibition in test [1] and in test [2] were 0% and 75%, respectively. For `CN(C)CCn1c(=O)c2cc([N+](=O)[O-])ccc2c2ccc3cc4c(cc3c21)OCO4`, in that order: 0% and 75%.

On to `COc1cccc2c1ccc1c3ccccc3c(=O)n(CCN(C)C)c21`, for which the inhibition in test [1] was 0%; in test [2] it was 20%. As to `COc1cc2ccccc2c2c1c1ccccc1c(=O)n2CCN(C)C`, the inhibition in test [1] turned out to be 0%. Moreover, in test [2], the inhibition entry is “inactive”.

`CN(C)CCn1c(=O)c2ccccc2c2ccc3ccccc3c21`: the inhibition in test [1] was 0%; in test [2] it was 20%. As to `COc1cc2c(=O)n(CCN(C)C)c3c4ccccc4ccc3c2cc1OC`, the inhibition in test [2] was determined as 25%. Take `COc1cc2c(cc1OC(C)C)c(=O)n(CCN(C)C)c1c3cc4c(cc3ccc21)OCO4`: the inhibition in test [1] came out at 0%. The inhibition entry in test [2] was “inactive”.

For `CN(C)CCn1c(=O)c2ccc(C(F)(F)F)cc2c2ccc3cc4c(cc3c21)OCO4`, the inhibition in test [1] amounted to 0%; in test [2] it was 50%. Also, the GI50 in the test with DU-145 came to 1 µM. Regarding `COc1cc2ccc3c4cc5c(cc4c(=O)n(CCN(C)C)c3c2cc1OC)OCO5`, the inhibition in test [2] was under 20%. `COc1cccc2c1c(=O)n(CCN(C)C)c1c3cc4c(cc3ccc21)OCO4`: the values for the inhibition in test [1] and in test [2] were 0% and 20%, respectively. As to `COc1ccc2c(=O)n(CCN(C)C)c3c4cc5c(cc4ccc3c2c1O)OCO5`, the inhibition in test [1] came out at 0%. Further, the inhibition result in test [2] was “inactive”. Further, in the test with MCF7, the GI50 is over 100 µM. With `COc1cc2c(=O)n(CCN(C)C)c3c4cc5c(cc4ccc3c2cc1O)OCO5`, the figures for the inhibition in test [1] and in test [2] were 0% and 20%, respectively. The GI50 with MCF7 and in the test on A549 was over 100 µM throughout.

With `CN(C)CCn1c(=O)c2c3c(ccc2c2ccc4cc5c(cc4c21)OCO5)OCO3`, the inhibition in test [2] came out at 20%. In the case of `COc1ccc2c(c1)c(=O)n(CCN(C)C)c1c3ccccc3ccc21`, the inhibition in test [2] worked out at 20%. Regarding `COc1cccc2c1c(=O)n(CCN(C)C)c1c3ccccc3ccc21`, in test [2], the inhibition entry was “inactive”. Regarding `COc1ccc2c(=O)n(CCN(C)C)c3c4cc5c(cc4ccc3c2c1)OCO5`, the inhibition in test [1] came to 0%; in test [2], 75%. Further, the GI50 in the test on MCF7 was determined as 0.2 µM. Consider `COc1ccc2c(c1OC)c(=O)n(CCN(C)C)c1c3ccccc3ccc21`, for which the inhibition in test [1] turned out to be 0%. Besides, the inhibition entry in test [2] is “inactive”.

`COc1cc2c(=O)n(CCN(C)C)c3c4cc(O)c(O)cc4ccc3c2cc1OC`: the inhibition in test [1] worked out at 0%; in test [2], 50%. For `COc1ccc2c(=O)n(CCN(C)C)c3c4ccccc4ccc3c2c1OC`, in that order: 0% and “inactive”. Consider `CN(C)CCn1c(=O)c2cc(O)c(O)cc2c2ccc3cc4c(cc3c21)OCO4`, for which the inhibition in test [1] turned out to be 0%; in test [2], 20%. Also, the GI50 with DU-145 was over 100 µM. Turning to `COc1cc2c3ccccc3c(=O)n(CCN(C)C)c2c2ccccc12`, the inhibition in test [2] was under 20%. As for `COc1cc2ccc3c4cc(OC)c(OC)cc4c(=O)n(CCN(C)C)c3c2cc1O`, the inhibition is 0% in test [1] and under 20% in test [2]. `COc1ccc2c(=O)n(CCN(C)C)c3c4ccccc4ccc3c2c1`: the inhibition in test [2] stood at 20%. On to `CN(C)CCn1c(=O)c2cc(O)ccc2c2ccc3ccccc3c21`, for which the inhibition in test [1] amounted to 0%; in test [2] it was 20%.

Regarding `COc1ccc2c(ccc3c4ccccc4c(=O)n(CCN(C)C)c23)c1`, the inhibition in test [1] was determined as 0%; in test [2] it was 20%. As to `COc1cc2c(ccc3c4cc(OC)c(OC)cc4c(=O)n(CCN(C)C)c23)cc1O`, the inhibition in test [2] turned out to be 20%.

`COc1cccc2c(=O)n(CCN(C)C)c3c4ccccc4ccc3c12`: in test [1], the inhibition was 0%. Further, the inhibition entry in test [2] is “inactive”. For the molecule `COc1ccc2ccc3c4ccccc4c(=O)n(CCN(C)C)c3c2c1`, the inhibition in test [1] was found to be 0%; in test [2], 20%.

The molecule `COc1ccc2c(c1)c(=O)n(CCN(C)C)c1c3cc4c(cc3ccc21)OCO4` displayed an inhibition in test [1] of 0%. Moreover, the inhibition entry in test [2] is “Active”.

`CN(C)CCn1c(=O)c2cc(F)c(F)cc2c2ccc3cc4c(cc3c21)OCO4`: the inhibition stood at 0% in test [1] and 75% in test [2]. On to `COc1cc2ccc3c4ccc5c(c4c(=O)n(CCN(C)C)c3c2cc1OC)OCO5`, for which the inhibition in test [1] came to 0%; in test [2] it was 20%. `COc1ccc2c(c1OC)c(=O)n(CCN(C)C)c1c3cc4c(cc3ccc21)OCO4` registered an inhibition in test [1] of 0%. For the same molecule, the inhibition result in test [2] is “inactive”. In the case of `COc1cc2c(cc1O)c(=O)n(CCN(C)C)c1c3cc4c(cc3ccc21)OCO4`, the inhibition in test [2] came out at 20%. Turning to `COc1cc2ccc3c4ccc(OC)c(OC)c4c(=O)n(CCN(C)C)c3c2cc1OC`, in test [1], the inhibition was found to be 0%. In addition, the inhibition entry in test [2] was “inactive”. Besides, in the test with HCT-116, the GI50 is over 100 µM. Consider `COc1cc2ccc3c4ccccc4c(=O)n(CCN(C)C)c3c2cc1OC`, for which the inhibition in test [2] was 20%. Turning to `CN(C)CCn1c(=O)c2cc3c(cc2c2ccc4ccccc4c21)OCO3`, the inhibition in test [2] is 25%. Turning to `CN(C)CCn1c(=O)c2cc(F)c(F)cc2c2ccc3ccccc3c21`, the inhibition was 0% in test [1] and 50% in test [2]. For `CN(C)CCn1c(=O)c2cc(F)ccc2c2ccc3cc4c(cc3c21)OCO4`, the inhibition in test [1] is 0%; in test [2] it was 75%. In the test on A549, the GI50 stood at 7.87 µM. `COc1ccc2c(c1O)c(=O)n(CCN(C)C)c1c3cc4c(cc3ccc21)OCO4`: in test [2], the inhibition was determined as 20%. As to `COc1cc2c(=O)n(CCN(C)C)c3c4cc5c(cc4ccc3c2cc1OC(C)C)OCO5`, the inhibition in test [1] amounted to 0%; in test [2], 20%. Besides, the GI50 in the test with HCT-116 is 0.9 µM. Turning to `COc1ccc2c(=O)n(CCN(C)C)c3c4cc5c(cc4ccc3c2c1OC)OCO5`, the inhibition in test [1] was determined as 0%. The inhibition result in test [2] is “inactive”.

Take `CN(C)CCn1c(=O)c2ccccc2c2ccc3cc4c(cc3c21)OCO4`: the inhibition in test [1] is 0%; in test [2], 20%. In test [1], `COc1cc2ccc3c4c(OC)c(OC)ccc4c(=O)n(CCN(C)C)c3c2cc1OC` came in with an inhibition of 0%. For the same molecule, the inhibition result in test [2] was “inactive”. For the same molecule, the 50% growth inhibitory concentration (GI50) with DU-145, in the test with HCT-116 and in the test on MCF7 was over 100 µM in each case. As for `COc1cc2ccc3c4cc(OC)c(OC)cc4c(=O)n(CCN(C)C)c3c2cc1OC`, the inhibition in test [2] was under 20%.

For orientation: inhibition means the share of the control response that was lost under treatment. By GI50 is commonly meant the concentration at which growth is held to half of that of the control.
